Reference: ChEMBL document CHEMBL2169854, “New insight into the central benzodiazepine receptor-ligand interactions: design, synthesis, biological evaluation, and molecular modeling of 3-substituted 6-phenyl-4H-imidazo[1,5-a][1,4]benzodiazepines and related compounds” (J Med Chem, 2011)
The source made the active and inactive calls. No cut-off for these calls is given here.

How the values were obtained:
Oocyte [1] = test: (§1) Modulation of human recombinant GABA-A alpha5beta2gamma2L receptor expressed in Xenopus laevis oocytes assessed as effect on GABA-induced chloride current at 10 uM incubated 60 seconds before addition of GABA measured after 30 seconds at holding potential -70 mV by two-microelectrode voltage clamp technique relative to control; assay type: cell-based
[2] = target: GABA A receptor alpha-1/beta-1/gamma-2 (Homo sapiens) (UniProt P14867+P18507+P18505); test: (§2) Antagonist at human recombinant GABA-A alpha1beta1gamma2L receptor expressed in Xenopus laevis oocytes assessed as blockade of diazepam-induced potentiation of GABA-induced chloride current at 10 uM incubated 60 seconds before addition of GABA measured after 30 seconds at holding potential -70 mV by two-microelectrode voltage clamp technique; assay type: functional, cell-based; settings: Oocyte
[3] = target: T1, GABA-A receptor; alpha-1/beta-2/gamma-2 (Homo sapiens) (UniProt P14867+P47870+P18507); test: as §1, with “alpha1beta2gamma2L” for “alpha5beta2gamma2L”, “1” for “10”; assay type: cell-based; settings: Oocyte
[4] = target: T1, GABA-A receptor; alpha-1/beta-2/gamma-2 (Homo sapiens); test: as §1, with “alpha1beta2gamma2L” for “alpha5beta2gamma2L”; assay type: cell-based; settings: Oocyte
Bos taurus = species on record: Bos taurus; test: Ratio of Ki for central benzodiazepine receptor in bovine cortical membrane to Ki for central benzodiazepine receptor in bovine cortical membrane in presence of 50 uM GABA; assay type: cell membranes
Oocyte [5] = test: as §2, with “alpha5beta2gamma2L” for “alpha1beta1gamma2L”; assay type: functional, cell-based
How it was run: (§3)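 Oocytes expressing human α1β2γ2L, α2β1γ2L or α5β2γ2L receptors were clamped at −70 mV. Compound at 10 μM was tested against the enhancement of the GABA EC10 response by 1.0 μM diazepam, with 60 s preapplication and 30 s coapplication. The response was expressed as percent potentiation, from 2–3 oocytes.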

Homo sapiens = species on record: Homo sapiens; test: Ratio of Ki for central benzodiazepine receptor in human cortical membrane to Ki for central benzodiazepine receptor in human cortical membrane in presence of 50 uM GABA; assay type: cell membranes
Rattus norvegicus [6] = species on record: Rattus norvegicus; test: Partial agonist activity at central benzodiazepine receptor in Sprague-Dawley rat cerebrocortical synaptoneurosomes assessed as increase in GABA-induced [36]chloride ion flow after 10 seconds by beta liquid scintillation counting; assay type: functional
How it was run: (§4)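 Cerebral cortex from male Sprague-Dawley rats was homogenised and filtered, and synaptoneurosomes were washed in HEPES pH 7 buffer (145 mM NaCl, 5 mM KCl, 5 mM MgCl2, 1 mM CaCl2, 10 mM glucose). Aliquots of 1.5–2 mg protein were preincubated 10 min at 30 C. Drug was added with 0.2 μCi 36Cl−, uptake was stopped at 10 s, and filter-bound radioactivity was counted by scintillation.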

[7] = target: T1, GABA-A receptor; alpha-1/beta-2/gamma-2 (Homo sapiens); test: as §2, with “alpha1beta2gamma2L” for “alpha1beta1gamma2L”; assay type: functional, cell-based; settings: Oocyte; how it was run: as §3
Mus musculus [8] = test: […] activity in mouse assessed as effect on explorative activity measuring number of inspections at 10 mg/kg, po after 5 mins by hole-board test relative to CMC-treated control; assay type: functional, organism-based; design: dose 10 mg/kg
How it was run: (§5)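 Mice dosed orally in 1% CMC were placed singly on a 16-hole board for 5 min. Photocells counted plane movements (spontaneous motility) and hole explorations. Groups of 12–15 mice were compared with CMC controls.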

Mus musculus [9] = test: […] activity in mouse assessed as effect on spontaneous motility measuring number of movements on plane board at 10 mg/kg, po after 5 mins by hole-board test relative to CMC-treated control; assay type: functional, organism-based; design: dose 10 mg/kg; how it was run: as §5
Mus musculus [10] = test: Antiamnesic activity against scopolamine-induced amnesic effect in mouse assessed as increase in retention latency period at 3 mg/kg, po by passive avoidance test; assay type: functional, organism-based; design: dose 3 mg/kg
How it was run: (§6)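 In a mouse passive-avoidance test, oral doses in 1% CMC were tested against amnesia induced by 1.5 mg/kg scopolamine ip. Retention latency was scored and compared with controls by ANOVA.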

Mus musculus [11] = test: Anxiolytic effect in mouse assessed as increase in time spent in light compartment at 10 mg/kg, po by light/dark box test; assay type: functional, organism-based; design: dose 10 mg/kg
How it was run: (§7)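 Male mice were used. Compound was given orally as a suspension in 1% CMC; diazepam was given ip in saline; volume 10 mL/kg. Each mouse was placed in the lit side of a two-compartment light/dark box and observed for 5 min, scoring time in the light and transfers. Groups were compared by ANOVA with Fisher PLSD.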

Mus musculus [12] = test: Anxiolytic effect in mouse assessed as increase in time spent in light compartment at 1 mg/kg, po by light/dark box test; assay type: functional, organism-based; design: dose 1 mg/kg; how it was run: as §7
Rattus norvegicus [13] = species on record: Rattus norvegicus; test: Agonist activity at central benzodiazepine receptor in Sprague-Dawley rat cerebrocortical synaptoneurosomes assessed as increase in GABA-induced [36]chloride ion flow after 10 seconds by beta liquid scintillation counting; assay type: functional; how it was run: as §4
Mus musculus [14] = test: Antiamnesic activity against scopolamine-induced amnesic effect in mouse at 10 mg/kg, po by passive avoidance test; assay type: functional, organism-based; design: dose 10 mg/kg; how it was run: as §6
Mus musculus [15] = test: Myorelaxant activity in mouse assessed as motor coordination measuring number of falls at 10 mg/kg, po measured for 30 seconds after 45 mins of compound administration by rotarod test; assay type: functional, organism-based; design: dose 10 mg/kg
How it was run: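 In mice, falls from the rotating rod were counted for 30 s after dosing. Compound was given orally in 1% CMC and diazepam ip in saline. Results were compared against saline/CMC controls by ANOVA.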

Structure (SMILES) | Activity (Oocyte [1]) [%] | Activity [2] | Activity [3] [%] | Activity [4] [%] | Ratio Ki (Bos taurus) | Activity (Oocyte [5]) | Ratio Ki (Homo sapiens) | Activity (Rattus norvegicus [6]) | Activity [7] | Activity (Mus musculus [8]) | Activity (Mus musculus [9]) | Activity (Mus musculus [10]) | Activity (Mus musculus [11]) | Activity (Mus musculus [12]) | Activity (Rattus norvegicus [13]) | Activity (Mus musculus [14]) | Activity (Mus musculus [15])
CCOC(=O)c1ncn2c1CN=C(c1ccc(C)cc1)c1ccccc1-2 | -22 | Active | 8 | -4 | 0.97 | Active | 1.1 | Active | Active |  |  |  |  |  |  |  | 
CCOC(=O)c1ncn2c1CN=C(c1ccc(F)cc1)c1cc(F)ccc1-2 | -16 | Active | -13 | 12 | 1 | Active | 1.05 |  | Active | inactive | inactive | Active | Active | Active | Active | Active | inactive
